# CFTR F508del cor: F508del CFTR correction, initial screen, CFBE line, single point. CFBE cells, YFP halide quenching; stimulated with forskolin plus potentiator P3; % fluorescence drop versus neutral controls. activity (quench increase), % at 7.58 µM. 350,000 compounds, 0.36% hits;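 active means mean added fluorescence quench of at least 8% versus neutral control, with both replicates also reaching 8%; inconclusive means only one of the mean or replicate conditions met; inactive means mean below 8% and not both replicates reaching 8%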;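 further: cells transiently co-express mutant CFTR-F508del with the halide-sensitive YFP; corrector assay measuring rescue of mutant channel to the surface after 24 h compound exposure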
# E-selectin induc: E-selectin induction in HUVECs, primary screen, imaging, HUVEC, immunofluorescence imaging, single point. activation, % at 7.58 µM. P16581. normalized: neutral wells 0, TNF-alpha wells 100. AID 686992, 2013. 260,000 compounds, 0.37% hits;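 active means mean E-selectin-positive cell signal at least 10% of the positive control, reached in at least 60% of replicates, without over 20% cell loss; inconclusive means no rule given, readout overlaps actives, possibly toxicity-flagged; inactive means the rest, including those meeting only one limit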
# Target sequence (P16581 whole entry, looked up): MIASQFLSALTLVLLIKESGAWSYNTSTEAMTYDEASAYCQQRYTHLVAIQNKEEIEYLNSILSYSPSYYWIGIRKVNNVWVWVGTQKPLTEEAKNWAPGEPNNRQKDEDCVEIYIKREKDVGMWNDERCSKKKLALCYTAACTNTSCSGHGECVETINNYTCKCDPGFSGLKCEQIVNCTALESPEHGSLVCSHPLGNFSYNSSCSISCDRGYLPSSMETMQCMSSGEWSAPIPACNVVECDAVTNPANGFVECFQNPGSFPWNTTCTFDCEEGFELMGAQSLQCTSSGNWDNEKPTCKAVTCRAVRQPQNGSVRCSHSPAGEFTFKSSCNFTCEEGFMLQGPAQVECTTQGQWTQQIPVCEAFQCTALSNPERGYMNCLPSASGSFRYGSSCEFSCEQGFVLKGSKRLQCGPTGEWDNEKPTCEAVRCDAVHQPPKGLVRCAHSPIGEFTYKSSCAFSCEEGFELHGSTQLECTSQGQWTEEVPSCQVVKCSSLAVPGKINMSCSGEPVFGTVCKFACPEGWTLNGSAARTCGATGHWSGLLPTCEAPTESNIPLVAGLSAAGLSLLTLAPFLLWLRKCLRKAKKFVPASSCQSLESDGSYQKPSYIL
#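 Assay system: HUVEC, human umbilical vein endothelial cells / Amount: 3,000 HUVEC/well / Controls: TNF-alpha positive control, DMSO neutral control / Compound dosing: single concentration / Medium: EGM-2 over gelatin coat / Evaluation: percent E-selectin-positive cells / Signal: immunofluorescence imaging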
# FGF22 binding: binders of human FGF22 protein, primary screen, FGF22 synaptogenesis inhibitor project, biophysical, thermal shift, single point. recombinant FGF22 thermal shift, SYPRO orange fluorescence; percent of sucrose octasulfate shift, DMSO zero. 340,000 compounds, 1.5% hits. activity (Tm shift, normalised), % at 9.99 µM;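 active means mean Tm shift, scaled 0 neutral to 100 positive control, at about 1.3% or above, every replicate too, limit read from the data; inconclusive means no clear call, values can overlap the other calls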
# DENV2 CPE: inhibitors of DENV2 cytopathic effect, primary screen, cell-based, plate reader, single concentration; AID 651640, 2012; 350,000 compounds, 1.7% hits; DENV2-infected cells, cytopathic effect rescue; CPE inhibition, % at 9.99 µM; in the data active means CPE inhibition above about 20%, passing the limit was not always enough; inconclusive means no clear call, values can overlap the other calls; tested in BHK-21 cells
# ERAP1 inh: human ERAP1 aminopeptidase inhibitors, primary screen, biochemical, single point, plate reader. 340,000 compounds, 0.15% hits. Endoplasmic reticulum aminopeptidase 1 (Homo sapiens), Q9NZ08. inhibition, % at 10.7 µM. recombinant ERAP1, Leu-AMC fluorescence, 60 min;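 active means mean replicate inhibition of at least 30%, or all replicates individually reaching that 30% level; inactive means mean below 30% and not every replicate reaching it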
# Hits are given with their value; . = inactive; ? = inconclusive; / = no result given. In the library only some 3.7% were active in any assay of this set; here they are far more common.
SMILES,CFTR F508del cor,E-selectin induc,FGF22 binding,DENV2 CPE,ERAP1 inh
S=C1NCCN1CC1CCN(CC2CCCC2)CC1,.,.,.,.,/
Cc1ccc2c(c1)nc(-n1nc(C)cc1C)c1nnnn12,.,.,42.9,/,.
COc1ccc(/C=C/C2=NN(Cc3ccccc3)C(=O)CC2)cc1,.,.,43,.,.
COc1ccc(-c2cnc3c(NC(C)=O)cc(-c4ccccc4OC)cn23)cc1OC,.,.,.,30,.
COc1ccc2c3c([nH]c2c1)[C@H](CO)N(C(=O)C1CCCC1)CC31CN(C)C1,.,.,.,.,.
C[C@H](CO)N1C[C@H](C)[C@@H](CN(C)S(=O)(=O)c2ccc(Cl)cc2)OCCCC[C@H](C)Oc2ccc(NC(=O)CCCN(C)C)cc2C1=O,.,.,.,.,.
Clc1ccc(CNC2CCN(Cc3ccccc3)CC2)cc1,.,.,.,.,.
COC(=O)c1cc([N+](=O)[O-])c(-n2cncn2)c([N+](=O)[O-])c1,.,.,43.0,.,.
COc1ccc2c3c(n(C)c2c1)[C@@H](CO)N(C(=O)C1CCOCC1)CC31CCN(Cc2cccc(F)c2)CC1,?,.,.,.,.
CCCNC(=O)N1CCC2(CC1)CN(C(=O)COC)[C@H](CO)c1[nH]c3cc(OC)ccc3c12,.,.,.,28,.
Cc1noc(C)c1NC(=O)N(C)C[C@@H]1OCCCC[C@H](C)Oc2ccc(NC(=O)Nc3ccc(F)cc3)cc2C(=O)N([C@H](C)CO)C[C@@H]1C,.,.,.,.,.
CN(C)Cc1ccc(CNC(=O)c2ccc(Cl)c(S(=O)(=O)NC3CC3)c2)cc1,.,/,.,.,.
COC(=O)C[C@@H]1CC[C@H]2[C@@H](COc3ccc(NC(=O)c4ccc(C(F)(F)F)cc4)cc3C(=O)N2C)O1,.,.,.,99,.
COc1ccc2c(=O)cc(C(=O)O)oc2c1,.,/,.,/,.
CC1CCC(C(C)C)C(OC(=O)Cn2c(-c3ccc(Cl)cc3)[n+](C)c3ccccc32)C1 (stereo unspecified),.,.,.,.,31.0
COc1ccc(NC(=O)N(C)C[C@@H]2Oc3c(NC(=O)CCCCCC(=O)Nc4ccccc4N)cccc3C(=O)N([C@@H](C)CO)C[C@@H]2C)cc1,.,.,.,.,.
CC(=O)Nc1cc(-c2ccc(C(=O)NC3CC3)cc2)cn2c(-c3cccc(C(F)(F)F)c3)cnc12,.,.,.,38,.
C[C@@H]1CN([C@@H](C)CO)C(=O)Cc2cc(NC(=O)CCCN(C)C)ccc2O[C@H]1CN(C)C(=O)Nc1ccccc1,.,?,.,.,.
O=C(C[C@H]1CC[C@@H](NC(=O)Nc2ccc3c(c2)OCO3)[C@H](CO)O1)NCc1ccc2c(c1)OCO2,.,.,.,.,.
CCS(=O)(=O)Nc1ccc2c(c1)C(=O)N(C)C[C@@H](OC)[C@@H](C)CN(C)[C@H](C)CO2,.,.,.,.,.
C[C@H](CO)N1C[C@H](C)[C@@H](CN(C)Cc2ccccn2)Oc2ncc(C#Cc3cccc(F)c3)cc2C1=O,.,.,.,.,.
C[C@@H]1CN([C@H](C)CO)C(=O)c2cc(C#Cc3ccccc3)cnc2O[C@H]1CN(C)C(=O)CCN1CCCCC1,.,.,.,26,.
CC(C)NC(=O)N(C)C[C@H]1Oc2ccc(N(C)C)cc2CC(=O)N([C@@H](C)CO)C[C@H]1C,.,/,.,.,.
CCNC(=O)[C@@H]1[C@@H](CO)[C@@H]2Cn3c(ccc(C4=CCCC4)c3=O)[C@H]1N2C(=O)CC,.,.,.,.,.
C[C@@H]1CN([C@@H](C)CO)C(=O)c2cc(C#CC3CCCCC3)cnc2O[C@H]1CN(C)S(C)(=O)=O,.,.,.,.,.
SMILES,CFTR F508del cor,E-selectin induc,FGF22 binding,DENV2 CPE,ERAP1 inh
CNC(=O)c1ccc(NC(=O)CC23CC4CC(CC(C4)C2)C3)cc1,.,/,.,.,.
CCCCNC(=O)CSc1nc2ccc(C)cc2[nH]1,16.6,.,.,.,.
C[C@@H]1CN([C@H](C)CO)C(=O)c2cc(NC(=O)CCCCCC(=O)Nc3ccccc3N)ccc2O[C@H]1CN(C)S(=O)(=O)c1cccs1,.,/,.,.,.
COC(=O)[C@@H]1CCCN1C(=O)CCc1nnc(CCC2CCCCC2)o1,.,/,43,.,.
C[C@H](CO)N1C[C@H](C)[C@@H](CN(C)Cc2ccc(Cl)c(Cl)c2)Oc2c(NC(=O)CCCCCC(=O)Nc3ccccc3N)cccc2C1=O,.,323.6,.,.,/
O=C(N[C@H]1CC[C@@H](CCn2cc(C3(O)CCCC3)nn2)O[C@H]1CO)C1CCOCC1,.,.,.,.,.
CC(C)(C)N1CC23CCC(C[C@@H]2C1=O)O3 (stereo partly specified),.,.,.,39,.
N#Cc1ccc(-c2ccc(C3[C@H]4CNC[C@@H]3N4C(=O)NC3CCCC3)cc2)cc1 (stereo partly specified),.,.,/,.,.
CN(C)c1ccc(C=c2c3ccccc3n3c2cc(-c2ccc(Cl)cc2)[n+]3C)cc1,.,122,.,.,.
COc1ccc(C(CNC(=O)c2cccc3cccnc23)N(C)C)cc1 (stereo unspecified),.,/,.,45.7,.
O=C(O)C1CCC(Cn2c(SCc3cc(=O)n4cc(Br)ccc4n3)nc3ccsc3c2=O)CC1 (stereo unspecified),.,.,.,.,.
CC(NC(=O)C1CCN(C(=O)[C@@H]2Cc3ccccc3CN2C(=O)OC(C)(C)C)CC1)c1ccccc1 (stereo partly specified),.,/,.,.,.
O=S(=O)(NCc1cccnc1)c1ccc(Cl)c2ccccc12,.,27,.,.,.
O=C(C[C@@H]1CC[C@@H](NS(=O)(=O)c2ccccc2)[C@H](CO)O1)NCc1ccccc1F,.,.,.,.,.
CCC(CC)c1nnc(NC(=O)C2CCCO2)s1 (stereo unspecified),.,/,43,.,.
CC[n+]1ccc(/C=C/c2ccc(N(C)C)cc2)c2ccccc21,.,115,.,.,.
c1ccc(N=C2SCCCS2)cc1,.,.,43,.,.
CO[C@@H]1CN(C)C(=O)c2ccc(NC(=O)C3CCCC3)cc2OC[C@@H](C)N(C(=O)CC2CC2)C[C@@H]1C,.,.,.,.,.
CN(C)CC(=O)N[C@@H]1CC[C@@H](CCNC(=O)C2CC2)O[C@@H]1CO,.,.,/,.,.
Cc1cccc(C)c1NC(=O)COC(=O)Cc1ccsc1,.,/,43.3,.,.
CC(=O)N(C)C[C@@H]1Oc2cc(C#Cc3ccc(F)cc3)ccc2S(=O)(=O)N([C@H](C)CO)C[C@@H]1C,8.0,.,.,.,.
CN(/N=C/c1cc(Cl)cc(Cl)c1O)C(=S)NC(C)(C)C,.,71.0,.,.,/
CCOc1ccc(Nc2nc(N)nc(CN3CCN(c4ccccc4F)CC3)n2)cc1,.,/,43.7,/,.
C[C@@H]1CN([C@@H](C)CO)C(=O)c2cc(NS(=O)(=O)c3cn(C)cn3)ccc2O[C@@H](C)CCCCO[C@H]1CN(C)C(=O)c1ccccc1,.,.,/,.,.
COc1ccc(CN(C)C[C@H]2OCCCC[C@@H](C)Oc3ccc(NC(=O)c4ccncc4)cc3C(=O)N([C@@H](C)CO)C[C@@H]2C)cc1,.,.,.,.,.

# Assay outcomes: PubChem, Broad Institute
